Rows were chosen to be rich in hits. Some 1.3% of all compounds tested hit in one or more screens of this group.
PfGluPho inh: PfG6PD (Plasmodium falciparum) enzyme inhibition. inhibition, % at 20 µM. 350,000 tested, 0.78% active. PfGluPho enzyme, NADPH resazurin-diaphorase fluorescence;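 active = inhibition reaching at least a set limit at 20 µM in the primary screen, cut at about 59% in these data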;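 note: 0% = DMSO wells with substrate and 100% = DMSO wells lacking glucose-6-phosphate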
HKDC1 inh: inhibitors of human hexokinase HKDC1; 340,000 tested, 0.16% active; recombinant HKDC1, G6PDH/diaphorase resazurin coupled fluorescence; inhibition, % at 20 µM; Q2TB90;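 active = inhibition above about 35% when tested at 20 µM, limit read from the data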;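 note: plate controls were DMSO wells with enzyme for no effect and DMSO wells lacking enzyme for full effect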
Target sequence (Q2TB90 whole entry, looked up): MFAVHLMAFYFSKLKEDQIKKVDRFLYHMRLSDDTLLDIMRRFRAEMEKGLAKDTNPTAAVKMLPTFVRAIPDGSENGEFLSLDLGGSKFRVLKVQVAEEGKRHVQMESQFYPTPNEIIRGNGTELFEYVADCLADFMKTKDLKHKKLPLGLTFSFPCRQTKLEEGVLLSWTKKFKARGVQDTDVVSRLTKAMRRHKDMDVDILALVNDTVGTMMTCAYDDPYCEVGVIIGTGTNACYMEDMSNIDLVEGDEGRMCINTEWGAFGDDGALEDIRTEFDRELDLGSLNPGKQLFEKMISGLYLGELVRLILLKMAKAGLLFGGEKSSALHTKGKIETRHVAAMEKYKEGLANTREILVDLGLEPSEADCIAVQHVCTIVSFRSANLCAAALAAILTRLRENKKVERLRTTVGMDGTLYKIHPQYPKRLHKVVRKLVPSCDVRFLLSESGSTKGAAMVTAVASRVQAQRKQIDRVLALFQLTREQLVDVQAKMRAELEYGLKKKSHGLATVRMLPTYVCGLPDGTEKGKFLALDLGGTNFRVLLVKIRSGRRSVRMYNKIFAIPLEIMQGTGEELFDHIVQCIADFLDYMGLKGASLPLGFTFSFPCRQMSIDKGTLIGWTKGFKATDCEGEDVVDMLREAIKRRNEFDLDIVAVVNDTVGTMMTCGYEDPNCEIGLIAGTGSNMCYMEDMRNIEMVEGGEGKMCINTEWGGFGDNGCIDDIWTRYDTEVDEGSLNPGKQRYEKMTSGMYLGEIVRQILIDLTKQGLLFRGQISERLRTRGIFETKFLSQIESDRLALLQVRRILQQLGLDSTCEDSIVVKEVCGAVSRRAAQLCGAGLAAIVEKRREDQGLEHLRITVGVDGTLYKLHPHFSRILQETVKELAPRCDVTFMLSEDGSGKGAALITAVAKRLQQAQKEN
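Test system: recombinant HKDC1 (HK5) hexokinase enzyme, produced in-house / Doses: 20 µM test compound, 1% DMSO / Timing: 90 min, room temperature / Detection: G6PDH/diaphorase-coupled fluorescence, 1 mM NADP, 100 µM resazurin, 525/613 nm / Control set: DMSO wells with and without enzyme mix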
Diaph inh CS: counter-screen for diaphorase-based assays: diaphorase inhibitors and chemical oxidizers; diaphorase resazurin-to-resorufin fluorescence, NADH, 16 min; bacterial (C. kluyveri) enzyme, not human; inhibition, % at 20 µM; 190,000 tested, 0.69% active; AID 1217;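 active = primary screen inhibition at 20 µM above a set limit, cut at about 50% in these data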;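 note: plate controls were DMSO with full reaction for no effect and wells lacking NADH for full effect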
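Benchmarks: positive control wells lacking NADH, neutral wells with DMSO only. System: bacterial diaphorase enzyme (C. kluyveri). Input: 0.14 U/mL diaphorase, enzyme working solution. Detection: resorufin fluorescence, excitation 544 nm, emission 590 nm. Times: 16-min room-temperature incubation before reading.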
G6PDH counter: counter-screen for G6PDH assay hits: L. mesenteroides G6PDH inhibition. Purified L. mesenteroides G6PDH, diaphorase/resazurin coupled fluorescence, 45 min. inhibition, % at 5 µM. 200,000 tested, 0.12% active. AID 1020; in the data active = inhibition above about 50%
Tb hexokinase: T. brucei hexokinase 1 inhibition; recombinant TbHK1, G6PDH-coupled NADH A340; inhibition, % at 10 µM; 220,000 tested, 0.11% active; AID 1430;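 active = inhibition of 50% or more in the single-dose primary screen; inactive = inhibition below 50%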
HKDC1 act conf2: confirmation of human HKDC1 activators; AID 504708; inhibition, % at 20 µM; shares compounds with HKDC1 inh; recombinant HKDC1, G6PDH/diaphorase resazurin fluorescence; stronger effect = lower value; 740 tested, 14% active;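 active = inhibition at or below a set negative limit, negative inhibition meaning the enzyme was activated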
PfGluPho conf: confirmation of Plasmodium falciparum G6PD inhibitors; shares compounds with PfGluPho inh; recombinant PfGluPho, NADPH-diaphorase-resazurin fluorescence; 2,400 tested, 34% active; inhibition, % at 20 µM;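 active = inhibition of at least 50% at 20 µM in any single replicate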;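 note: 0% = DMSO with substrate and 100% = DMSO lacking glucose-6-phosphate substrate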
Diaphorase 10uM: diaphorase inhibition or oxidation at 10 uM NADPH; inhibition, % at 20 µM; shares compounds with PfGluPho inh; 820 tested, 39% active; diaphorase-coupled resazurin reduction, fluorescence, NADPH 10 uM;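 active = average inhibition reaching 50% or more with the compound at 20 µM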;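 note: resorufin red fluorescence formed as diaphorase reduces resazurin using NADPH; 0% = DMSO with enzyme and 100% = DMSO without enzyme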
Diaph ctr 30uM: diaphorase inhibition or oxidation at 30 uM NADPH; 820 tested, 29% active; AID 504863; inhibition, % at 20 µM; Diaphorase/resazurin coupled assay, resorufin fluorescence; shares compounds with PfGluPho inh;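 active = inhibition averaging 50% or more, tested at 20 µM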;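 note: 0% = DMSO with enzyme and 100% = DMSO wells lacking diaphorase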
Active calls of the source: *.

For Cc1ccc(/C=N/n2c(C)cc(C)c(C#N)c2=O)o1 the results were PfGluPho inh 2, HKDC1 inh -2, Diaph inh CS 2, G6PDH counter 2 and Tb hexokinase -38.
`COc1ccc(OC)c(NC(=O)CSc2ccc(-c3ccco3)nn2)c1` gave PfGluPho inh 53, HKDC1 inh 43* and HKDC1 act conf2 38.
For COC(=O)CCC(=O)OC1(C)C(=O)C2=CN(c3ccccc3)C(c3ccc(OC)cc3)=CC2=C(Br)C1=O (centres undefined) the results were PfGluPho inh 73*, HKDC1 inh 38*, HKDC1 act conf2 29, PfGluPho conf 74*, Diaphorase 10uM 50* and Diaph ctr 30uM 39.
Screening CC1(C)C(=O)OC(/C=C\c2cccc([N+](=O)[O-])c2)C(C)(C)C1=O (centres undefined) returned PfGluPho inh 4, HKDC1 inh -2, Diaph inh CS 0, G6PDH counter 15 and Tb hexokinase -1.
For O=C1/C(=C/Nc2cccc([N+](=O)[O-])c2)CCc2ccccc21 the results were PfGluPho inh 67*, HKDC1 inh 41*, Diaph inh CS 39, G6PDH counter 31, Tb hexokinase 24, HKDC1 act conf2 5 and PfGluPho conf 35.
For Cc1cc([N+](=O)[O-])nn1CC(=O)N/N=C/c1ccc(O)cc1O the results were PfGluPho inh -34, HKDC1 inh -49, Tb hexokinase -49 and HKDC1 act conf2 -2.
Screening O=Cc1[nH]c2ccccc2c1N(C(=O)CCl)c1ccccc1 returned PfGluPho inh 9, HKDC1 inh 35*, Tb hexokinase -21 and HKDC1 act conf2 34.
`Cc1cc(C(=O)COC(=O)c2cc(O)c3ccccc3c2O)c(C)n1CC1CCCO1` (centres undefined) gave PfGluPho inh 78*, HKDC1 inh 47*, Diaph inh CS 37, G6PDH counter 34, Tb hexokinase -7 and HKDC1 act conf2 15.
For C=CCN(c1ccccc1)S(=O)(=O)c1cc(C(=O)NC2=NCCS2)ccc1Cl the results were PfGluPho inh -8, HKDC1 inh -7, Diaph inh CS 16, G6PDH counter 2 and Tb hexokinase -3.
For O=C(O)c1cc(O)c2c(c1)[C@@H]([C@H]1c3cc(C(=O)O)cc(O)c3C(=O)c3c(O[C@@H]4O[C@H](CO)[C@@H](O)[C@H](O)[C@H]4O)cccc31)c1cccc(OC3O[C@H](CO)[C@@H](O)[C@H](O)[C@H]3O)c1C2=O (some centres undefined) the results were PfGluPho inh 69*, HKDC1 inh 83*, HKDC1 act conf2 51 and PfGluPho conf 7.
CCOC(=O)C1CCN(C(=O)Nc2ccc3nc(-c4ccco4)c(-c4ccco4)nc3c2)CC1 was read as PfGluPho inh 71*, HKDC1 inh 43*, Diaph inh CS 52*, G6PDH counter 1, Tb hexokinase 0, HKDC1 act conf2 0 and PfGluPho conf 3.
For COc1cc2c(cc1OC)C(c1cc(Br)ccc1F)N(C(=O)CCl)CC2 (centres undefined) the results were PfGluPho inh 7, HKDC1 inh 38* and HKDC1 act conf2 19.
`COC1=CC(=O)c2c(ccc3ncnc(N)c23)C1=O` gave PfGluPho inh 127*, HKDC1 inh 87*, HKDC1 act conf2 88, PfGluPho conf 108*, Diaphorase 10uM 99* and Diaph ctr 30uM 100*.
O=C1C=C(Nc2ccccc2C(=O)O)c2ccccc2C1=O was read as PfGluPho inh 39, HKDC1 inh 46*, Tb hexokinase -21 and HKDC1 act conf2 44.
For O=c1c2ccccc2nc(/C=C/c2cccnc2)n1CCc1ccccc1 the results were PfGluPho inh 21, HKDC1 inh 34, Tb hexokinase -32 and HKDC1 act conf2 39.
